In ChEMBL document CHEMBL1287642, “Synthesis, antiviral activity and cytotoxicity evaluation of Schiff bases of some 2-phenyl quinazoline-4(3)H-ones” (Eur J Med Chem, 2010):
≈ marks a conversion by molar mass, not a printed value.

Assays:
[1] = test system: Mammalian orthoreovirus 1; assay: Antiviral activity against Reovirus-1 infected in african green monkey Vero cells assessed as protection against virus-induced cytopathogenicity after 2 days; assay type: functional, organism-based; conditions: Mammalian orthoreovirus 1, Vero, 48 h
Influenza A virus [2] = assay: Antiviral activity against influenza A virus H1N1 infected in MDCK cells assessed as cell viability at 100 ug/ml after 2 days by MTS assay; assay type: functional, organism-based
Influenza A virus [3] = assay: Antiviral activity against Influenza A virus H3N2 infected in MDCK cells assessed as protection against virus-induced cytopathogenicity at 100 ug/ml after 2 days; assay type: functional, organism-based
Outline: (§1)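 Infected MDCK cells were treated. […] N.A. means not active at the highest concentration tested or at a subtoxic concentration.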

Human respirovirus 3 = assay: Antiviral activity against Para influenza-3 virus infected in african green monkey Vero cells assessed as protection against virus-induced cytopathogenicity after 2 days; assay type: functional, organism-based; conditions: Human respirovirus 3, Vero, 48 h
[4] = test system: Vesicular stomatitis virus; assay: Antiviral activity against Vesicular stomatitis virus infected in human HEL cells assessed as protection against virus-induced cytopathogenicity after 2 days; assay type: functional, organism-based; conditions: 48 h
[5] = test system: Vesicular stomatitis virus; assay: Antiviral activity against Vesicular stomatitis virus infected in human HeLa cells assessed as protection against virus-induced cytopathogenicity after 2 days; assay type: functional, organism-based; conditions: 48 h
Felid alphaherpesvirus 1 = assay: Antiviral activity against Feline herpes virus infected in cat CRFK cells assessed as protection against virus-induced cytopathogenicity after 2 days by MTS assay; assay type: functional, organism-based; conditions: Felid alphaherpesvirus 1, CRFK, 48 h
Human alphaherpesvirus 1 [6] = assay: Antiviral activity against Herpes simplex virus-1 KOS infected in human HEL cells assessed as protection against virus-induced cytopathogenicity after 2 days; assay type: functional, organism-based; conditions: Human alphaherpesvirus 1, KOS, 48 h
[7] = Cytotoxicity against human HEL cells assessed as minimum concentration required to cause microscopically detectable alteration after 2 days; assay type: cell-based; conditions: read-out: Activity
MDCK = assay: Cytotoxicity against MDCK cells by MTS assay; assay type: cell-based, Canis lupus familiaris; conditions: dog, mdck
Outline: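 In Madin Darby canine kidney cells, the 50% cytotoxic concentration was derived from cell viability measured by the colorimetric formazan-based MTS assay.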

[8] = Cytotoxicity against cat CRFK cells by MTS assay; assay type: cell-based, Felis catus; conditions: crfk
Outline: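 In uninfected CRFK cells, the 50% cytotoxic concentration was derived from cell viability measured by the colorimetric formazan-based MTS assay.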

[9] = Cytotoxicity against MDCK cells assessed as minimum concentration required to cause microscopically detectable alteration after 2 days; assay type: cell-based, Canis lupus familiaris; conditions: dog, read-out: Activity
Human alphaherpesvirus 1 [10] = assay: Antiviral activity against acyclovir-resistant TK deficient Herpes simplex virus-1 KOS infected in human HEL cells assessed as protection against virus-induced cytopathogenicity after 2 days; assay type: functional, organism-based; conditions: Human alphaherpesvirus 1, KOS, 48 h
[11] = test system: Feline infectious peritonitis virus; assay: Antiviral activity against Feline coronavirus FIPV infected in cat CRFK cells assessed as protection against virus-induced cytopathogenicity after 2 days by MTS assay; assay type: functional, cell-based; conditions: Alphacoronavirus 1, CRFK, 48 h
Influenza A virus [12] = assay: Antiviral activity against Influenza A virus H3N2 infected in MDCK cells assessed as cell viability at 100 ug/ml after 2 days by MTS assay; assay type: functional, organism-based
Influenza B virus [13] = assay: Antiviral activity against influenza B virus infected in MDCK cells assessed as cell viability at 100 ug/ml after 2 days by MTS assay; assay type: functional, organism-based
Coxsackievirus B4 [14] = assay: Antiviral activity against Coxsackie virus B4 infected in african green monkey Vero cells assessed as protection against virus-induced cytopathogenicity after 2 days; assay type: functional, organism-based; conditions: Enterovirus B, 48 h
Influenza B virus [15] = assay: Antiviral activity against influenza B virus infected in MDCK cells assessed as protection against virus-induced cytopathogenicity at 100 ug/ml after 2 days; assay type: functional, organism-based; outline: as §1
[16] = Cytotoxicity against african green monkey Vero cells assessed as minimum concentration required to cause microscopically detectable alteration after 2 days; assay type: cell-based; conditions: chlorocebus sabaeus, read-out: Activity
Influenza A virus [17] = assay: Antiviral activity against influenza A virus H1N1 infected in MDCK cells assessed as protection against virus-induced cytopathogenicity at 100 ug/ml after 2 days; assay type: functional, organism-based; outline: as §1
[18] = test system: Respiratory syncytial virus; assay: Antiviral activity against Respiratory syncytial virus infected in human HeLa cells assessed as protection against virus-induced cytopathogenicity after 2 days; assay type: functional, organism-based; conditions: 48 h
Coxsackievirus B4 [19] = assay: Antiviral activity against Coxsackie virus B4 infected in human HeLa cells assessed as protection against virus-induced cytopathogenicity after 2 days; assay type: functional, organism-based; conditions: Enterovirus B, 48 h
Human alphaherpesvirus 2 = assay: Antiviral activity against Herpes simplex virus-2 G infected in human HEL cells assessed as protection against virus-induced cytopathogenicity after 2 days; assay type: functional, organism-based; conditions: Human alphaherpesvirus 2, strain G, 48 h
[20] = Cytotoxicity against human HeLa cells assessed as minimum concentration required to cause microscopically detectable alteration after 2 days; assay type: cell-based; conditions: read-out: Activity
Punta Toro virus = assay: Antiviral activity against Punta Toro virus infected in african green monkey Vero cells assessed as protection against virus-induced cytopathogenicity after 2 days; assay type: functional, organism-based; conditions: 48 h
Sindbis virus = assay: Antiviral activity against Sindbis virus infected in african green monkey Vero cells assessed as protection against virus-induced cytopathogenicity after 2 days; assay type: functional, organism-based; conditions: 48 h

SMILES	EC50 [1] [mg/L]	EC50 (Influenza A virus [2])	EC50 (Influenza A virus [3])	EC50 (Human respirovirus 3) [mg/L]	EC50 [5] [mg/L]	EC50 (Felid alphaherpesvirus 1) [mg/L]	EC50 (Human alphaherpesvirus 1 [6]) [mg/L]	MCC at 48 h [7] [µg/mL]	MCC at 48 h [9] [µg/mL]	EC50 (Human alphaherpesvirus 1 [10]) [mg/L]	EC50 (Influenza A virus [12])	EC50 (Influenza B virus [13])	EC50 (Coxsackievirus B4 [14]) [mg/L]	EC50 (Influenza B virus [15])	MCC at 48 h [16] [µg/mL]	EC50 (Influenza A virus [17])	EC50 [18] [mg/L]	EC50 (Coxsackievirus B4 [19]) [mg/L]	MCC at 48 h [20] [µg/mL]	EC50 (Sindbis virus) [mg/L]	other results
C/C(=N\n1c(-c2ccccc2)nc2ccccc2c1=O)c1ccc(O)cc1	> 100	Not Active	Not Active	> 100	> 100	> 100	> 100	> 100	> 100	> 100	Not Active	Not Active	> 100	Not Active	100	Not Active	> 100	> 100	> 100	> 100	EC50 [4]: > 100 mg/L; CC50 (MDCK): > 100 mg/L; CC50 [8]: > 100 mg/L; EC50 [11]: > 100 mg/L; EC50 (Human alphaherpesvirus 2): > 100 mg/L; EC50 (Punta Toro virus): > 100 mg/L
C/C(=N\n1c(-c2ccccc2)nc2ccccc2c1=O)c1ccccc1	> 20	Not Active	Not Active	> 20	> 100	> 0.8	> 100	> 100	100	> 100	Not Active	Not Active	> 20	Not Active	100	Not Active	> 100	> 100	> 100	> 20	EC50 [4]: > 100 mg/L; CC50 (MDCK): > 100 mg/L; CC50 [8]: 2.6 mg/L (≈ 7.66 µM); EC50 [11]: > 0.8 mg/L; EC50 (Human alphaherpesvirus 2): > 100 mg/L; EC50 (Punta Toro virus): > 20 mg/L
C/C(=N\n1c(-c2ccccc2)nc2ccccc2c1=O)c1ccc(Cl)cc1	> 20	Not Active	Not Active	> 20	> 20	> 100		100		> 20	Not Active	Not Active	> 20	Not Active	100	Not Active			100		
Nc1ncnc2c1ncn2C[C@H](O)CO [(S)-DHPA]	> 250			> 250	> 250								> 250		> 250		> 250	> 250	> 250	> 250	EC50 (Punta Toro virus): > 250 mg/L
NC(=O)c1ncn([C@@H]2O[C@H](CO)[C@@H](O)[C@H]2O)n1 [RIBAVIRIN]	> 250				22 (≈ 90.1 µM)		> 250	> 250	> 100	> 250			> 250		> 250		22 (≈ 90.1 µM)		> 250	> 250	EC50 (Human alphaherpesvirus 2): > 250 mg/L
COc1ccccc1/C=N/n1c(-c2ccccc2)nc2ccccc2c1=O	> 20	Not Active	Not Active	> 20	> 4	> 4	> 20	100	20	> 20	Not Active	Not Active	> 20	Not Active	100	Not Active	> 4	> 4	20	> 20	EC50 [4]: > 20 mg/L; CC50 (MDCK): 12.4 mg/L (≈ 34.9 µM); CC50 [8]: 14.4 mg/L (≈ 40.5 µM); EC50 [11]: > 4 mg/L; EC50 (Human alphaherpesvirus 2): > 20 mg/L; EC50 (Punta Toro virus): > 20 mg/L
O=c1c2ccccc2nc(-c2ccccc2)n1/N=C/c1ccc(Cl)cc1	> 4	Not Active	Not Active	> 4	> 4	> 20	> 20	100	20	> 20	Not Active	Not Active	> 4	Not Active	20	Not Active	> 4	> 4	20	> 4	EC50 [4]: > 20 mg/L; CC50 (MDCK): 76.4 mg/L (≈ 212 µM); CC50 [8]: 42.2 mg/L (≈ 117 µM); EC50 [11]: > 20 mg/L; EC50 (Human alphaherpesvirus 2): > 20 mg/L; EC50 (Punta Toro virus): > 4 mg/L
